Experimental data published in ChEMBL document CHEMBL1135254, “Novel N-[1-(1-substituted 4-piperidinylmethyl)-4-piperidinyl]benzamides as potent colonic prokinetic agents” (Bioorg Med Chem Lett, 2002).

Key:
[1] = molecular target: 5-hydroxytryptamine receptor 4 (Cavia porcellus, UniProt O70528); assay: Inhibitory activity against 5-hydroxytryptamine 4 receptor of guinea pig striatum using [3H]GR-113808 as radioligand; type: tissue-based
Canis familiaris [2] = assay: Gastrointestinal motility was reported after intravenous administration at a dose 1 mg/kg to dogs in stomach; type: functional, Canis lupus familiaris
Method in brief: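 Contractions were recorded by force transducers implanted on the gastric antrum and analyzed by computer. The motor index is the area between the contraction wave and baseline, i.e. amplitude (voltage) × time in min over a fixed period. The index for the 30 min after dosing is expressed as a percentage of that for the 30 min before.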

Canis familiaris [3] = assay: Gastrointestinal motility was reported after intravenous administration at a dose 1 mg/kg to dogs as induction number of GMC (gaint migrating contractions); type: functional, Canis lupus familiaris
Method in brief: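 Colonic contractions were recorded by a force transducer implanted on the ascending colon and analyzed by computer. Colonic motility is expressed as the number of giant migrating contractions induced after dosing.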

Mus musculus = organism: Mus musculus; assay: Dose at which the compound induced fecal excretion in mice; type: organism-based, Feces; conditions: in vivo
Method in brief: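 Unfasted mice were dosed subcutaneously, and fecal excretion was the read-out.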

5-hydroxytryptamine receptor 4, sequence (O70528 whole entry): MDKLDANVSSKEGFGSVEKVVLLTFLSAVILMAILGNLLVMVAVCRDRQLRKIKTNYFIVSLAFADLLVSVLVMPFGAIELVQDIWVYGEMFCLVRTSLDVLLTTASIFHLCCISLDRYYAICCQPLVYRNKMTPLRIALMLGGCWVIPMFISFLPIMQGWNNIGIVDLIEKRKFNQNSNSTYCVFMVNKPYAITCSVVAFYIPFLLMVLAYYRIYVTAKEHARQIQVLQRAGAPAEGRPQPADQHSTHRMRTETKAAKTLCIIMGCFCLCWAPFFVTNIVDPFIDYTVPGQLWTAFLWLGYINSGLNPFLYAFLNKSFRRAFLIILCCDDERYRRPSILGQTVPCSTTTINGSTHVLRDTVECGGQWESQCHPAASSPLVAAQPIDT

| IC50 [1] [nM] | Dose (Mus musculus) [mg/kg] | SMILES | Gastric motor index, % of pre-dose (Canis familiaris [2]) [%] | Induction number (Canis familiaris [3]) |
| --- | --- | --- | --- | --- |
| 9.3 |  | COc1cc(N)c(Cl)cc1C(=O)NC1CCN(CC2CCN(C(=O)CN)CC2)CC1 | 165 | 5 |
| 13.4 |  | COc1cc(N)c(Cl)cc1C(=O)NC1CCN(CC2CCN(CCCN)CC2)CC1 | 151 | 7 |
| 3.99 |  | COc1cc(N)c(Cl)cc1C(=O)NC1CCN(CC2CCN(C(=O)CCCN)CC2)CC1 | 130 | 5 |
| 113 |  | CCOc1cc(N)c(Cl)cc1C(=O)NCC1CN(Cc2ccc(F)cc2)CCO1 (stereo not drawn) [MOSAPRIDE] | 188 |  |
| 11.2 |  | COc1cc(N)c(Cl)cc1C(=O)NC1CCN(CC2CCN(CCCCCN)CC2)CC1 | 194 | 4 |
| 2.57 |  | CCCC(N)C(=O)N1CCC(CN2CCC(NC(=O)c3cc(Cl)c(N)cc3OC)CC2)CC1 (stereo not drawn) | 117 | 1 |
| 425 |  | COc1cc(N)c(Cl)cc1C(=O)NC1CCN(C(=O)C2CCN(C(=O)CCCN)CC2)CC1 | 132 | 2 |
| 14.4 |  | COc1cc(N)c(Cl)cc1C(=O)NC1CCN(CC2CCN(CC(O)CN)CC2)CC1 (stereo not drawn) | 121 |  |
| 40.6 |  | COc1cc(N)c(Cl)cc1C(=O)NCC(O)CN1CCC(CN2CCC(N)CC2)CC1 (stereo not drawn) |  |  |
| 3.91 |  | COc1cc(N)c(Cl)cc1C(=O)NC1CCN(CC2CCN(C(=O)CCCCN)CC2)CC1 | 112 |  |
| 21.1 |  | COc1cc(N)c(Cl)cc1C(=O)NC1CCN(CC2CCN(CCCNS(C)(=O)=O)CC2)CC1 | 151 | 2 |
| 9.5 |  | COc1cc(N)c(Cl)cc1C(=O)NC1CCN(CC2CCN(C(=O)CCN)CC2)CC1 | 107 | 3 |
| 2.6 |  | COc1cc(N)c(Cl)cc1C(=O)NC1CCN(CC2CCN(C(=O)C(C)(C)N)CC2)CC1 | 112 |  |
| 2.53 |  | COc1cc(N)c(Cl)cc1C(=O)NC1CCN(CC2CCN(C(=O)C(N)C(C)C)CC2)CC1 (stereo not drawn) | 147 |  |
| 14.3 |  | COc1cc(N)c(Cl)cc1C(=O)NC1CCN(CC2CCN(CC(C)CN)CC2)CC1 (stereo not drawn) | 177 | 1 |
| 5.08 |  | COc1cc(N)c(Cl)cc1C(=O)NC1CCN(CC2CCN(C(=O)C(C)CN)CC2)CC1 (stereo not drawn) | 121 |  |
| 5.06 |  | COc1cc(N)c(Cl)cc1C(=O)NC1CCN(CC2CCN(C(=O)C(C)N)CC2)CC1 (stereo not drawn) | 127 |  |
| 14.3 |  | COc1cc(N)c(Cl)cc1C(=O)NC1CCN(CC2CCN(CCN)CC2)CC1 | 127 |  |
| 6.47 | > 1 | COc1cc(N)c(Cl)cc1C(=O)NC1CCN(CC2CCN(CCCCN)CC2)CC1 | 148 | 6 |
